Published values collected from several papers.
Protocols differ between the studies behind these lines.
Target: Serine/threonine-protein kinase PAK 2 (PAK2, Homo sapiens, UniProt Q13177)

| SMILES | effect on | technique | tested at | remaining binding |
| --- | --- | --- | --- | --- |
| CN(C)c1nccc(-c2cnc3ncccn23)n1 | binding |  | 1 µM | 100% |
| CCS(=O)(=O)c1cc2cc(C[C@@](O)(CC(C)(C)c3ccc(F)cc3C(N)=O)C(F)(F)F)[nH]c2cn1 | cell-free assay | competition with immobilised ligand | 1 µM | 94% |
| COc1cnc(Nc2cccc(S(N)(=O)=O)c2)nc1N1CCN(c2ccccc2)C(=O)C1 | binding | competition with immobilised ligand | 1 µM | 83% |
| CN(C)CC#Cc1ccc(OCCCc2sc(N3CCc4cccc(C(=O)Nc5nc6ccccc6s5)c4C3)nc2C(=O)O)c(F)c1 | cell-free assay | competition with immobilised ligand | 1 µM | 93% |
| CCN1CCN(Cc2ccc(C(=O)Nc3ccc(C)c(Oc4ccc5c(c4)CC(=O)N5)c3)cc2C(F)(F)F)CC1 | binding | competition with immobilised ligand | 1 µM | 100% |
| CNCc1ccccc1-c1csc([C@@H](C)Nc2nc(C)nc3cc(OC)c(OC)cc23)c1 | cell-free assay | competition with immobilised ligand | 1 µM | 88% |
| CN(C)c1nccc(-c2cnn3ncccc23)n1 | binding |  | 1 µM | 64% |
| O=C(NCCCN1CCOCC1)c1ccc(Nc2ncc(Cl)c(-c3ccc(Cl)s3)n2)cc1 | binding | competition with immobilised ligand | 1 µM | 90% |
| CN(C(=O)c1ccccc1)c1cc(N(C)c2ccc3c(c2)CCc2ccc(C(=O)NCCN4CCOCC4)cc2C3=O)ccc1F | cell-free assay | competition with immobilised ligand | 1 µM | 63% |
| O=C(c1ccc(Nc2nccc(-c3cc4ccccc4s3)n2)cc1)N1CCC(N2CCCC2)CC1 | binding | competition with immobilised ligand | 1 µM | 69% |
| O=C(N1CCS(=O)(=O)CC1)N1C[C@H](c2ccc(OC(F)(F)F)cc2)C[C@H](c2nc(C3CC3)no2)C1 | cell-free assay | competition with immobilised ligand | 1 µM | 90% |
| c1cnn2ncc(-c3ccnc(N4CCC45COC5)n3)c2c1 | binding |  | 1 µM | 70% |
| FC(F)(F)Oc1cccc(-c2cnc3ccc(-c4ccncc4)nn23)c1 | cell-free assay | competition with immobilised ligand | 5 µM | 43% |
| CC1CCCN1c1nccc(-c2cnn3ncccc23)n1 (stereo not drawn) | binding |  | 1 µM | 100% |
| C[C@@H](c1cccc(C#N)c1)n1cc(Cl)cc(C(N)=O)c1=N | cell-free assay | competition with immobilised ligand | 1 µM | 96% |
| O=C(NCC1CCOCC1)c1n[nH]cc1NC(=O)c1c(F)cccc1F | binding | competition with immobilised ligand | 1 µM | 60% |
| C[C@@H]1CCN(c2nccc(-c3cnn4ncccc34)n2)C1 | binding |  | 1 µM | 99% |
| C[C@@H]1CN(c2ccc3ncc(-c4ccc5[nH]nc(C6CC6)c5c4)n3n2)C[C@H](C)O1 | binding | competition with immobilised ligand | 0.5 µM | 55% |
| N#Cc1ccccc1CSc1nnc2c(n1)[nH]c1ccccc12 | binding | competition with immobilised ligand | 10 µM | 88% |
| C[C@@]1(Cc2ccc(C#N)cc2)C(=O)N(c2cc(Cl)cc(Cl)c2)c2ncc(C(=O)NC3(c4nc(C5CCC5)no4)CC3)n21 | cell-free assay | competition with immobilised ligand | 1 µM | 64% |
| CN(C)c1ncc(F)c(-c2cnn3ncccc23)n1 | binding |  | 1 µM | 89% |
| Cc1cnc(Nc2ccc(C(=O)N3CCC(N4CCCC4)CC3)cc2)nc1-c1cc2ccccc2s1 | binding | competition with immobilised ligand | 1 µM | 76% |
| N[C@H]1CCN(c2nccc(-c3cnn4ncccc34)n2)C1 | binding |  | 1 µM | 87% |
| CC(C)(C)c1ccc(-c2nc(CBr)nn2-c2cccc(O)c2)cc1 | cell-free assay | competition with immobilised ligand | 10 µM | 100% |
